Laboratory results: ChEMBL document CHEMBL3608263, “Identification and optimisation of 4,5-dihydrobenzo[1,2-d:3,4-d]bisthiazole and 4,5-dihydrothiazolo[4,5-h]quinazoline series of selective phosphatidylinositol-3 kinase alpha inhibitors” (Bioorg Med Chem Lett, 2015)
Values after ≈ are worked out from the molar mass of the structure shown.

Key:
[1] = Solubility of the compound at pH 6.8 by high throughput equilibrium method; type: physicochemical; conditions: buffer
[2] = system: Rattus norvegicus; assay: Dose normalized AUC in Sprague-Dawley rat at 1 mg/kg, iv; type: ADME, organism-based; conditions: in vivo
Outline: (§1)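 Female Sprague-Dawley rats, conscious, permanently cannulated, with free access to food. Dosed 1.0 mg kg-1 intravenously and 3.0 mg kg-1 orally. Blood levels sampled from 5 minutes to 48 h post dose.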

[3] = Volume of distribution at steady state in Sprague-Dawley rat at 1 mg/kg, iv and 3 mg/kg, po; type: ADME, organism-based; conditions: in vivo, read-out: Vdss; outline: as §1
[4] = Oral bioavailability in Sprague-Dawley rat at 3 mg/kg; type: ADME, organism-based; conditions: in vivo; outline: as §1
[5] = system: Rattus norvegicus; assay: Dose normalized AUC in Sprague-Dawley rat at 3 mg/kg, po; type: ADME, organism-based; conditions: in vivo; outline: as §1
[6] = Permeability across basolateral to apical side in human Caco2 cells; type: ADME, cell-based; conditions: Caco-2, read-out: permeability
[7] = Permeability across apical to basolateral side in human Caco2 cells; type: ADME, cell-based; conditions: Caco-2, read-out: permeability
[8] = Plasma concentration in athymic nude mouse xenografted with Rat1-myr-p110alpha tumor at 50 mg/kg, po measured up to 8 hrs; type: ADME, organism-based
Outline: (§2)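 Female athymic mice bearing subcutaneous Rat1-myr-p110α xenografts were given one oral dose of 50 mg kg-1, as suspension or solution. At set time points, groups of n = 4 were sacrificed. Tumors were flash-frozen, pulverized and analysed by Western blot for Ser473 p-Akt. Compound was quantified in plasma in parallel.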

[9] = Plasma concentration in athymic nude mouse xenografted with Rat1-myr-p110alpha tumor at 50 mg/kg, po measured after 16 hrs; type: ADME, organism-based; outline: as §2
[10] = system: Plasma; assay: Drug uptake in plasma of athymic nude mouse xenografted with Rat1-myr-p110alpha tumor at 50 mg/kg, po measured at 8 hrs; type: ADME, organism-based; conditions: in vivo; outline: as §2

SMILES | solubility thermodynamic [1] | AUC/dose [2] | Vd [3] | bioavailability [4] | AUC/dose [5] | Papp B→A [6] | Papp A→B [7] | other results
C[C@@H]1CCN(C(=O)Nc2nc3c(s2)-c2nc(C(C)(C)C)sc2CC3)[C@@H]1C(N)=O | 9 µM (≈ 3.78 µg/mL) |  |  |  |  |  |  | 
CC(C)(C)c1nc2c(s1)CCc1nc(NC(=O)N3CCC[C@H]3C(N)=O)sc1-2 | 65 µM (≈ 26.4 µg/mL) | 4132 nmol·h/L | 0.4 L/kg | 39% | 1585 nmol·h/L |  |  | 
C[C@H]1CCN(C(=O)Nc2nc3c(s2)-c2nc(C(C)(C)C)sc2CC3)[C@@H]1C(N)=O | < 4 µM |  |  |  |  |  |  | 
C[C@@H]1CCN(C(=O)Nc2nc3c(s2)-c2nc(C(C)(C)C(F)(F)F)ncc2CC3)[C@@H]1C(N)=O | 9 µM (≈ 4.22 µg/mL) |  |  |  |  |  |  | 
CC(C)(C)c1nc2c(s1)CCc1nc(NC(=O)N3CCC[C@@]3(C)C(N)=O)sc1-2 | 310 µM (≈ 130 µg/mL) |  |  |  |  | 15.6 ×10⁻⁶ cm/s | 12.1 ×10⁻⁶ cm/s | 
Cc1nc(NC(=O)N2CCC[C@H]2C(N)=O)sc1-c1ccnc(C(C)(C)C)n1 |  | 1128 nmol·h/L | 1.3 L/kg | 18% | 199 nmol·h/L |  |  | 
NC(=O)[C@@H]1CCCN1C(=O)Nc1nc2c(s1)-c1nc(CC3CC3)sc1CC2 | 55 µM (≈ 22.2 µg/mL) |  |  |  |  |  |  | 
CC(C)(C)c1nc2c(s1)CCc1nc(NC(=O)N3CC[C@@H]4C[C@@]43C(N)=O)sc1-2 | 351 µM (≈ 147 µg/mL) |  |  |  |  |  |  | 
Cc1nc(NC(=O)N2CCC[C@H]2C(N)=O)sc1-c1csc(C(C)(C)C)n1 |  | 561 nmol·h/L | 2 L/kg | 2% | 70 nmol·h/L | 15.6 ×10⁻⁶ cm/s | 12.3 ×10⁻⁶ cm/s | 
CN(C)C[C@@H]1CCN(C(=O)Nc2nc3c(s2)-c2nc(C(C)(C)C)ncc2CC3)[C@@H]1C(N)=O | 276 µM (≈ 126 µg/mL) |  |  |  |  |  |  | 
CC(C)(C)c1ncc2c(n1)-c1sc(NC(=O)N3CCC[C@H]3C(N)=O)nc1CC2 | 125 µM (≈ 50.1 µg/mL) |  |  |  |  |  |  | 
CN(C)[C@@H]1C[C@@H](C(N)=O)N(C(=O)Nc2nc3c(s2)-c2nc(C(C)(C)C)ncc2CC3)C1 | 500 µM (≈ 222 µg/mL) |  |  |  |  |  |  | 
CC(C)(C)c1ncc2c(n1)-c1sc(NC(=O)N3CCC[C@@]3(C)C(N)=O)nc1CC2 | 60 µM (≈ 24.9 µg/mL) |  |  |  |  | 25.5 ×10⁻⁶ cm/s | 3.4 ×10⁻⁶ cm/s | 
CN(C)C[C@@]1(C(N)=O)CCCN1C(=O)Nc1nc2c(s1)-c1nc(C(C)(C)C)ncc1CC2 | > 1000 µM | 1444 nmol·h/L | 3.2 L/kg | 77% | 1116 nmol·h/L | 15.8 ×10⁻⁶ cm/s | 5.2 ×10⁻⁶ cm/s | 
C[C@@H]1CCN(C(=O)Nc2nc3c(s2)-c2nc(C(C)(C)C(F)(F)F)sc2CC3)[C@@H]1C(N)=O | 14 µM (≈ 6.63 µg/mL) |  |  |  |  |  |  | concentration at 8 h [8]: > 1000 nM
C[C@@H]1CCN(C(=O)Nc2nc3c(s2)-c2nc(C(C)(C)C)ncc2CC3)[C@@H]1C(N)=O | 71 µM (≈ 29.4 µg/mL) | 5241 nmol·h/L | 0.5 L/kg | 36% | 1874 nmol·h/L | 21.7 ×10⁻⁶ cm/s | 3.4 ×10⁻⁶ cm/s | 
Cc1nc(NC(=O)N2CCC[C@H]2C(N)=O)sc1-c1ccnc(C(C)(C)C(F)(F)F)c1 [ALPELISIB] |  |  |  |  |  | 18.3 ×10⁻⁶ cm/s | 3.8 ×10⁻⁶ cm/s | 
CC(C)(C)c1ncc2c(n1)-c1sc(NC(=O)N3CC[C@@H]4C[C@@]43C(N)=O)nc1CC2 | 51 µM (≈ 21 µg/mL) | 16472 nmol·h/L | 0.6 L/kg | 83% | 13599 nmol·h/L |  |  | concentration at 16 h [9]: 1000 nM; Drug uptake [10]: Active
CN(C)C[C@@H]1CCN(C(=O)Nc2nc3c(s2)-c2nc(C(C)(C)C)sc2CC3)[C@@H]1C(N)=O |  | 956 nmol·h/L | 24 L/kg | 56% | 531 nmol·h/L | 6.87 ×10⁻⁶ cm/s | 0.76 ×10⁻⁶ cm/s | 
